Reference: ChEMBL document CHEMBL4390662, “Design, synthesis and biological evaluation of novel α-acyloxy carboxamides via Passerini reaction as caspase 3/7 activators” (Eur J Med Chem, 2019)
pIC50: −log10 of the molar value. ≈ marks a conversion by molar mass, not a printed value. Calls of active or inactive are those of the source. No cut-off for these calls is given here.

Assays:
[1] = test system: MCF7; assay: Cytotoxicity against human MCF7 cells assessed as cell growth inhibition incubated for 72 hrs by MTT assay; type: functional, cell-based; conditions: MCF7, 72 h
Procedure, shortened: (§1)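 Cells grown in RPMI-1640 with 10% FBS and seeded at 5×10^3 per well. After 24 h, serial concentrations given for 72 h at 37°C, 5% CO2. Then 5 mg/mL MTT stock added for 3 h, formazan dissolved in DMSO, A570 read. IC50 calculated from the curves.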

[2] = test system: Pseudomonas aeruginosa; assay: Antimicrobial activity against Pseudomonas aeruginosa ATCC 27853 incubated for 24 hrs by agar well diffusion assay; type: functional
Procedure, shortened: (§2)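 Nutrient agar spread with 100 µL inoculum: bacteria at 1×10^8 CFU/mL, fungi at 1×10^6 CFU/mL. 10 mm wells loaded with 100 µL of compound in DMSO (final 1 mg/mL). Bacteria incubated 24 h at 37 °C, fungi 48 h at 28 °C. Inhibition zones measured in mm. Ciprofloxacin and fluconazole standards at 1 mg/mL, DMSO negative control.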

[3] = test system: Staphylococcus aureus; assay: Antimicrobial activity against Staphylococcus aureus ATCC 25923 incubated for 24 hrs by agar well diffusion assay; type: functional; procedure, shortened: as §2
[4] = test system: NFS-60; assay: Cytotoxicity against mouse NFS60 cells assessed as cell growth inhibition incubated for 72 hrs by MTT assay; type: functional, cell-based; conditions: NFS-60, 72 h; procedure, shortened: as §1
[5] = test system: Enterococcus faecalis; assay: Antimicrobial activity against Enterococcus faecalis ATCC 29212 incubated for 24 hrs by agar well diffusion assay; type: functional; procedure, shortened: as §2
[6] = Selectivity index, ratio of IC50 for human WI38 cells to IC50 for human MCF7 cells; type: toxicity; conditions: WI38 cells versus MCF7 cells, read-out: Ratio IC50
Procedure, shortened: (§3)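 SI calculated as IC50 on normal Wi-38 fibroblasts divided by IC50 on the cancer cell line. Both came from 72 h MTT assays.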

[7] = Selectivity index, ratio of IC50 for human WI38 cells to IC50 for mouse NFS60 cells; procedure, shortened: as §3
[8] = Selectivity index, ratio of IC50 for human WI38 cells to IC50 for human HepG2 cells; type: toxicity; conditions: WI38 cells versus HepG2 cells, read-out: Ratio IC50; procedure, shortened: as §3
[9] = test system: Candida albicans; assay: Antimicrobial activity against Candida albicans ATCC 90028 incubated for 48 hrs by agar well diffusion assay; type: functional; procedure, shortened: as §2
[10] = test system: WI-38; assay: Cytotoxicity against human WI38 cells assessed as cell growth inhibition incubated for 72 hrs by MTT assay; type: cell-based; conditions: for pIC50: Homo sapiens, WI-38, 72 h; for EC100: human, wi-38, 72 h
Procedure, shortened: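 Wi-38 fibroblasts grown in DMEM with 10% FBS and seeded at 5×10^3 per well. Attachment 24 h, then serial concentrations for 72 h at 37°C, 5% CO2. MTT stock (5 mg/mL) added for 3 h at 37°C, DMSO solubilization, absorbance at 570 nm. IC50 estimated.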

[11] = test system: HepG2; assay: Cytotoxicity against human HepG2 cells assessed as cell growth inhibition incubated for 72 hrs by MTT assay; type: functional, cell-based; conditions: HepG2, 72 h; procedure, shortened: as §1
[12] = test system: Escherichia coli; assay: Antimicrobial activity against Escherichia coli ATCC 25922 incubated for 24 hrs by agar well diffusion assay; type: functional; procedure, shortened: as §2
[13] = test system: Candida albicans; assay: Antimicrobial activity against Candida albicans ATCC 90028 incubated for 24 hrs by microdilution assay; type: functional
Procedure, shortened: (§4)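 Two-fold serial dilutions of test solutions made in Mueller Hinton broth and inoculated. Incubated at 37°C for 24 h. MIC taken as the lowest concentration with no growth. Ciprofloxacin is the antibacterial reference, fluconazole the antifungal one, and DMSO the blank.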

[14] = test system: Staphylococcus aureus; assay: Antimicrobial activity against Staphylococcus aureus ATCC 25923 incubated for 24 hrs by microdilution assay; type: functional; procedure, shortened: as §4
[15] = test system: Escherichia coli; assay: Antimicrobial activity against Escherichia coli ATCC 25922 incubated for 24 hrs by microdilution assay; type: functional; procedure, shortened: as §4

Compound | pIC50 [1] | diameter of the inhibition zone (DIZ) [2] | diameter of the inhibition zone (DIZ) [3] | pIC50 [4] | diameter of the inhibition zone (DIZ) [5] | selectivity ratio [6] | Ratio IC50 [7] | selectivity ratio [8] | diameter of the inhibition zone (DIZ) [9] | pIC50 [10] | EC100 [10] [µM] | pIC50 [11] | diameter of the inhibition zone (DIZ) [12] | MIC [13] | MIC ([14]; ATCC 25923, 24 h) [µM] | MIC [15] | MIC [14] | MIC ([15]; ATCC 25922, 24 h) [µM] | MIC ([13]; ATCC 90028, 24 h) [µM]
O=C(OC1(C(=O)Nc2ccc([N+](=O)[O-])cc2)CCCCC1)c1ccc(C(F)(F)F)cc1 | 7.57 | inactive | inactive | 7.59 | inactive | 6.83 | 7.115 | 6.36 | inactive | 6.73 | 0.0398 | 7.54 | inactive |  |  |  |  |  | 
CCOC1(Nc2ccc([N+](=O)[O-])cc2)C(=O)c2ccccc2C1=O | 7.46 | 16 mm | 12 mm | 7.56 | 13 mm | 1.35 | 1.69 | 1.21 | inactive | 7.33 | 0.0285 | 7.41 | inactive | inactive | 1570 (≈ 512 µg/mL) | inactive |  |  | 
O=C(CCC(=O)OC1(C(=O)Nc2ccc([N+](=O)[O-])cc2)CCCCC1)OC1(C(=O)Nc2ccc([N+](=O)[O-])cc2)CCCCC1 |  |  |  |  |  |  |  |  |  | 6.69 | 0.02 |  |  |  |  |  |  |  | 
COc1ccc(C(=O)OC2(C(=O)Nc3ccc([N+](=O)[O-])cc3)CCCCC2)cc1 | 7.39 | 12 mm | inactive | 7.41 | inactive | 0.97 | 1.031 | 0.7 | inactive | 7.40 | 0.0178 | 7.24 | 12 mm | inactive |  |  | inactive | 2570 (≈ 1020 µg/mL) | 
CCC(=O)OC1(C(=O)Nc2ccc([N+](=O)[O-])cc2)CCCCC1 | 7.85 | 12 mm | inactive | 8.19 | inactive | 3.16 | 6.968 | 2.07 | inactive | 7.35 | 0.0169 | 7.67 | inactive |  |  |  |  |  | 
O=C(Nc1ccc([N+](=O)[O-])cc1)C1(O)CCCCC1 | 6.18 | inactive | inactive | 6.15 | inactive | 1.84 | 1.705 | 1.88 | 15 mm | 5.91 | 0.53 | 6.19 | 12 mm |  |  | inactive | inactive |  | 1040 (≈ 275 µg/mL)
CC(=O)Oc1ccccc1C(=O)OC1(C(=O)Nc2ccc([N+](=O)[O-])cc2)CCCCC1 | 7.77 | 16 mm | inactive | 7.95 | inactive | 2.86 | 4.283 | 2.73 | inactive | 7.32 | 0.0355 | 7.75 | 16 mm | inactive |  |  | inactive | 2400 (≈ 1020 µg/mL) | 
OC(Cn1cncn1)(Cn1cncn1)c1ccc(F)cc1F [FLUCONAZOLE] |  |  |  |  |  |  |  |  | 29 mm |  |  |  |  |  |  |  |  |  | 1 (≈ 0.306 µg/mL)
O=C(OC1(C(=O)Nc2ccc([N+](=O)[O-])cc2)CCCCC1)c1ccccc1I | 6.21 |  |  |  |  | 0.639 |  |  |  | 6.40 | 0.0247 |  |  |  |  |  |  |  | 
CC(=O)OC1(C(=O)Nc2ccc([N+](=O)[O-])cc2)CCCCC1 | 6.39 |  |  | 6.29 |  | 0.957 | 0.746 | 0.743 |  | 6.41 | 0.122 | 6.28 |  |  |  |  |  |  | 
